Assay results from ChEMBL document CHEMBL2401709 (J Med Chem, 2013).
Each block holds one compound with its values, some of them ahead of it. Active and inactive are the calls of the source. No cut-off for these calls is given here.

How the values were obtained:
[1] = test system: G-361; assay: Cytotoxicity against human G361 cells assessed as growth inhibition after 72 hrs by calcein AM staining-based fluoroscence assay; format: functional, cell-based; conditions: G-361, 72 h
[2] = biological target: Cyclin-dependent kinase 7 (Homo sapiens) (UniProt P50613); assay: Inhibition of CDK7 in human G361 cells assessed as reduction of phosphorylation of CDK2 at T160 by immunoblotting analysis; format: cell-based; conditions: G-361
Cyclin-dependent kinase 7 (Homo sapiens), sequence (P50613 whole entry): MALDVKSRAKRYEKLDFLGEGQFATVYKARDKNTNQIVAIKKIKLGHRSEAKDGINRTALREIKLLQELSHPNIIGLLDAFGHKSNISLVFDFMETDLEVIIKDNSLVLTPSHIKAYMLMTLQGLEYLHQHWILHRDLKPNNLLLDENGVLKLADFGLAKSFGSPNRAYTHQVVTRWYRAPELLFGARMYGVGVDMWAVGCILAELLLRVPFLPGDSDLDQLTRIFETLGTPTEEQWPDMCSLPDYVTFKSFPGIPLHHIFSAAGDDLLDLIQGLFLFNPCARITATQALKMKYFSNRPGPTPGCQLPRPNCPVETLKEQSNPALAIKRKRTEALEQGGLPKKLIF
Procedure, shortened: (§1)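 Treated G361 cells harvested into Laemmli sample buffer. Proteins resolved by SDS-PAGE and blotted to nitrocellulose. Membranes blocked, probed overnight with specific primary antibodies, then peroxidase-conjugated secondaries. ECL detection by CCD camera. Actin served as loading control.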

[3] = test system: G-361; assay: Induction of apoptosis in human G361 cells assessed as decrease in Mcl-1 at 300 nM after 24 hrs by immunoblotting analysis; format: functional, cell-based; procedure, shortened: as §1
[4] = biological target: CDK7/Cyclin H/MNAT1 (Homo sapiens, UniProt P50613); assay: Inhibition of CDK7/Cyclin-H/MAT 1 (unknown origin) using (YSPTSPS)2KK peptide as substrate; format: protein-complex assay
CDK7/Cyclin H/MNAT1, sequence (P51946 whole entry): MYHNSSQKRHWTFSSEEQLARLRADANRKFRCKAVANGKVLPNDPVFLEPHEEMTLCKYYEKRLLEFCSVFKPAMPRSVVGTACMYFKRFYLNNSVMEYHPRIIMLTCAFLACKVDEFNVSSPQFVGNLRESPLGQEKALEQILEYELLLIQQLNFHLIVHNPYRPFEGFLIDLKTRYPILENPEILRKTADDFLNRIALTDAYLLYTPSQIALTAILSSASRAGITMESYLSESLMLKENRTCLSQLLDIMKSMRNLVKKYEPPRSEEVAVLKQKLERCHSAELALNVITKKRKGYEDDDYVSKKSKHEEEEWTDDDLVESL
CDK7/Cyclin H/MNAT1, sequence (P50613 whole entry): as the sequence (P50613 whole entry) above
CDK7/Cyclin H/MNAT1, sequence (P51948 whole entry, further chain): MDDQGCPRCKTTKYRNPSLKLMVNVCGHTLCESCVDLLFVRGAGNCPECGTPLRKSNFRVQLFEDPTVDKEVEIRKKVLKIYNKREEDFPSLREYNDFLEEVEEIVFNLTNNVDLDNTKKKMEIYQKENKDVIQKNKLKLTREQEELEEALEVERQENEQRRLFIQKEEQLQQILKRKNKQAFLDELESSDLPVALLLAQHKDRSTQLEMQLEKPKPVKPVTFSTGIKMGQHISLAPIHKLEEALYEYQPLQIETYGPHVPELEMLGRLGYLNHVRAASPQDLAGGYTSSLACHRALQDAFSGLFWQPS
Procedure, shortened: (§2)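 CDK5/p35, CDK7/cyclin H/MAT1 and CDK9/cyclin T1 in 10 μL reactions with 0.05 μCi [γ-33P]ATP. CDK5 used 1 mg/mL histone H1 with 0.15 μM ATP. CDK7 and CDK9 used (YSPTSPS)2KK with 1.5 μM ATP. Stopped with H3PO4, spotted on P-81, washed. IC50 from dose-response curves.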

[5] = biological target: T1, Cyclin-dependent kinase 1 (Homo sapiens, UniProt P06493); assay: Inhibition of CDK1 in human G361 cells sensitized with nocodazole assessed as PP1alpha phosphorylation at Thr320 at 640 nM after 8 hrs by immunoblotting analysis; format: cell-based; conditions: G-361
T1 sequence (P06493 whole entry, looked up): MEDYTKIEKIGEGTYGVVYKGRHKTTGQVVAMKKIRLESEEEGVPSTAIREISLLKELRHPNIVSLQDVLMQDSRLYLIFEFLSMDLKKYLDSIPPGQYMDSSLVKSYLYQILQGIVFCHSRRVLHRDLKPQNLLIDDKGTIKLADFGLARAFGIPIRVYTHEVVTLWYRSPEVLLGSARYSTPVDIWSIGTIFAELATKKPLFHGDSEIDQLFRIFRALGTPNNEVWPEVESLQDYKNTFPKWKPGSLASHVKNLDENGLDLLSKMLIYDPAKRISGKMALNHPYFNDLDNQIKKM
Procedure, shortened: (§3)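 G361 cells arrested in mitosis with nocodazole, then dosed with compound. Lysates in Laemmli buffer were immunoblotted on nitrocellulose with antibodies to phospho-PP1α (T320) and phospho-NPM (T199). Peroxidase secondaries with ECL detection.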

[6] = biological target: Cyclin-dependent kinase 5/CDK5 activator 1 (Homo sapiens, UniProt Q00535); assay: Inhibition of CDK5/p35 (unknown origin) using histone H1 as substrate; format: protein-complex assay; procedure, shortened: as §2
Cyclin-dependent kinase 5/CDK5 activator 1, sequence (Q00535 whole entry): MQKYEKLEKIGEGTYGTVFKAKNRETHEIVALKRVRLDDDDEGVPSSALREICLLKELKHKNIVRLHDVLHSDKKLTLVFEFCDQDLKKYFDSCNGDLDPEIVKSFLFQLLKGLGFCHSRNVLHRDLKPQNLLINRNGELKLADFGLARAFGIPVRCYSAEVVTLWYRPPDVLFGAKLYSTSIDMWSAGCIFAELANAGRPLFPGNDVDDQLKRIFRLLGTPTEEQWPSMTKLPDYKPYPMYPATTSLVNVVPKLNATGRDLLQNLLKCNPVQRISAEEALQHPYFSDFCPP
Cyclin-dependent kinase 5/CDK5 activator 1, sequence (Q15078 whole entry, further chain): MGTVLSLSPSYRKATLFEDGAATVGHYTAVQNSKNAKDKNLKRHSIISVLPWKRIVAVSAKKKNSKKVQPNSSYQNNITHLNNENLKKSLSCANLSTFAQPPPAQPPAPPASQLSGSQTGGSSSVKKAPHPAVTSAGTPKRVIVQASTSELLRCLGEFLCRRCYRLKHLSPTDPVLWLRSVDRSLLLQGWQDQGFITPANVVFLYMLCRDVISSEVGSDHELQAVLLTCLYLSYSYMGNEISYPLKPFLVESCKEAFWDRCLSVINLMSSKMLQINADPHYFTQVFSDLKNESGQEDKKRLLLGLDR

[7] = test system: G-361; assay: Induction of apoptosis in human G361 cells assessed as dephosphorylation of RNA polymerase 2 at Ser2 at 640 nM up to 1 hr by immunoblotting analysis; format: functional, cell-based; procedure, shortened: as §1
[8] = test system: G-361; assay: Induction of apoptosis in human G361 cells assessed as increase of activated caspase 3/7 level using Ac-DEVD-AMC as substrate at 20 to 1280 nM after 24 hrs by fluorimetry assay
[9] = test system: HCT-116; assay: Cytotoxicity against human HCT116 cells assessed as growth inhibition after 72 hrs by calcein AM staining-based fluoroscence assay; format: functional, cell-based; conditions: HCT-116, 72 h
[10] = biological target: Cyclin-dependent kinase 2/cyclin E1 (Homo sapiens) (UniProt P24864+P24941); assay: Ratio of roscovitine IC50 to compound IC50 for human recombinant CDK2/Cyclin E; format: protein-complex assay
[11] = test system: G-361; assay: Induction of apoptosis in human G361 cells assessed as dephosphorylation of retinoblastoma protein at Ser780 at 640 nM up to 1 hr by immunoblotting analysis; format: functional, cell-based; procedure, shortened: as §1
[12] = test system: G-361; assay: Induction of apoptosis in human G361 cells assessed as dephosphorylation of retinoblastoma protein at Ser612 at 640 nM up to 1 hr by immunoblotting analysis; format: functional, cell-based; procedure, shortened: as §1
[13] = test system: G-361; assay: Induction of apoptosis in human G361 cells assessed as decrease in Mcl-1 after 24 hrs by immunoblotting analysis; format: functional, cell-based; procedure, shortened: as §1
[14] = test system: G-361; assay: Induction of apoptosis in human G361 cells assessed as induction of caspase-7 clevage at 300 nM after 24 hrs by immunoblotting analysis; format: functional, cell-based; procedure, shortened: as §1
[15] = test system: G-361; assay: Induction of apoptosis in human G361 cells assessed as induction of PARP-1 clevage at 640 nM after 16 hrs by immunoblotting analysis; format: functional, cell-based; procedure, shortened: as §1
[16] = test system: MCF7; assay: Cytotoxicity against human MCF7 cells assessed as growth inhibition after 72 hrs by calcein AM staining-based fluoroscence assay; format: functional, cell-based; conditions: MCF7, 72 h
[17] = test system: G-361; assay: Induction of apoptosis in human G361 cells assessed as decrease in Mcl-1 protein level at 300 nM after 24 hrs by immunoblotting analysis; format: functional, cell-based; procedure, shortened: as §1
[18] = test system: G-361; assay: Induction of apoptosis in human G361 cells assessed as increase of caspase 3/7 activation using Ac-DEVD-AMC as substrate at 20 to 1280 nM after 24 hrs by fluorimetry assay; format: functional, cell-based
[19] = biological target: Cyclin-dependent kinase 9 (Homo sapiens) (UniProt P50750); assay: Inhibition of CDK9-mediated RNA polymerase 2 phosphorylation at ser2 in human G361 cells at 300 nM after 24 hrs by immunoblotting analysis; format: cell-based; conditions: G-361; procedure, shortened: as §1
Cyclin-dependent kinase 9 (Homo sapiens), sequence (P50750 whole entry): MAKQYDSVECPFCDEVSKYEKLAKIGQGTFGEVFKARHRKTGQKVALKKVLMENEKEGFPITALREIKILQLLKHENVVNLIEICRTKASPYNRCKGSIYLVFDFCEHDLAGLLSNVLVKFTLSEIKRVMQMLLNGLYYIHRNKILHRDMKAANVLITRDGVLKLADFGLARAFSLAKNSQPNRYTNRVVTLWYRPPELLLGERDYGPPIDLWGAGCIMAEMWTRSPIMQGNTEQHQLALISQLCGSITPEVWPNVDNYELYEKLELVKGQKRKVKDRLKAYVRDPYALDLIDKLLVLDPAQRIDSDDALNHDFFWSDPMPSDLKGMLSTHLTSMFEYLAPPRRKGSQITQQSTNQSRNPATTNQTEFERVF

[20] = biological target: Cyclin-dependent kinase 2/cyclin E1 (Homo sapiens, UniProt P24941); assay: Inhibition of human recombinant CDK2/Cyclin E expressed in baculovirus infected sf9 cells using histone H1 as substrate
[21] = biological target: CDK9/cyclin T1 (Homo sapiens, UniProt P50750); assay: Inhibition of CDK9/Cyclin T1 (unknown origin) using (YSPTSPS)2KK peptide as substrate; format: protein-complex assay; procedure, shortened: as §2
CDK9/cyclin T1, sequence (O60563 whole entry): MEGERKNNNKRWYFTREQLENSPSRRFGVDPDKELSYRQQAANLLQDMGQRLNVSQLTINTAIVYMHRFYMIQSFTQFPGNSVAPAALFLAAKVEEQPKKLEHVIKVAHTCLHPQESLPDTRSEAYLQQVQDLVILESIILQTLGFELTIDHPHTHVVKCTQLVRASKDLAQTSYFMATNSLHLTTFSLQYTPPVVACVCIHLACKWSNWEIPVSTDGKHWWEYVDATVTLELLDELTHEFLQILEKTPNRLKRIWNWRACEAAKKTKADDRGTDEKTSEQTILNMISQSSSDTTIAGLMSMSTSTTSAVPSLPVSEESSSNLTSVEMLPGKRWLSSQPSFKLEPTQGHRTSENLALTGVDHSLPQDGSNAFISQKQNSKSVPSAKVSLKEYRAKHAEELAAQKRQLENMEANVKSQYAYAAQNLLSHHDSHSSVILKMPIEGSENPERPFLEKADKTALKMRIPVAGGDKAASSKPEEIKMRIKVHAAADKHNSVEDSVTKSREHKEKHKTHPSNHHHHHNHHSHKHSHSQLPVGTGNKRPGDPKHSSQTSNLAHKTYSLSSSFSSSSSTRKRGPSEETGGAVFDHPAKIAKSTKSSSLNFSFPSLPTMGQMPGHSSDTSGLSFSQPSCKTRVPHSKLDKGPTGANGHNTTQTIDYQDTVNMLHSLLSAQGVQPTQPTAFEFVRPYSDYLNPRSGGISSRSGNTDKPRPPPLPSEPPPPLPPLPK
CDK9/cyclin T1, sequence (P50750 whole entry): as the sequence (P50750 whole entry) above

[22] = test system: G-361; assay: Induction of apoptosis in human G361 cells assessed as reduction of retinoblastoma protein level at 640 nM after 16 hrs by immunoblotting analysis; format: functional, cell-based; procedure, shortened: as §1
[23] = biological target: T1, Cyclin-dependent kinase 1; assay: Inhibition of CDK1 in human G361 cells sensitized with nocodazole assessed as PP1alpha phosphorylation at Thr320 at 640 nM after 4 hrs by immunoblotting analysis; format: cell-based; conditions: G-361; procedure, shortened: as §3
[24] = biological target: CDK2/CDK4 (Homo sapiens) (UniProt P11802+P24941); assay: Inhibition of CDK2/4-mediated retinoblastoma protein phosphorylation at ser780 in human G361 cells at 300 nM after 24 hrs by immunoblotting analysis; format: cell-based; conditions: G-361; procedure, shortened: as §1
[25] = test system: G-361; assay: Induction of apoptosis in human G361 cells assessed as induction of PARP-1 clevage at 80 nM after 24 hrs by immunoblotting analysis; format: functional, cell-based; procedure, shortened: as §1
[26] = test system: G-361; assay: Induction of apoptosis in human G361 cells assessed as decrease in Mcl-1 at 640 nM up to 2 hrs by immunoblotting analysis; format: functional, cell-based; procedure, shortened: as §1
[27] = test system: K562; assay: Cytotoxicity against human K562 cells assessed as growth inhibition after 72 hrs by calcein AM staining-based fluoroscence assay; format: functional, cell-based; conditions: K562, 72 h
[28] = biological target: Cyclin-dependent kinase 7 (Homo sapiens) (UniProt P50613); assay: Inhibition of CDK7 in human G361 cells assessed as reduction of phosphorylation of CDK1 at T161 by immunoblotting analysis; format: cell-based; conditions: G-361; procedure, shortened: as §1
[29] = test system: G-361; assay: Induction of apoptosis in human G361 cells assessed as caspase 9 activation using Ac-DEHD-AMC as substrate at 300 nM after 24 hrs by fluorimetry assay; format: functional, cell-based; conditions: in the assay text read “Ac-LEHD-AMC” for “Ac-DEHD-AMC”
Procedure, shortened: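 G361 lysates were made in CHAPS extraction buffer, pH 7.4, clarified at 10000g, and protein-equalized. They were incubated 24 h with 100 μM Ac-LEHD-AMC in 100 mM HEPES pH 7.5, 0.5 mM EDTA, 20% glycerol, 5 mM DTT. AMC fluorescence read at 355/460 nm (ex/em).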

[30] = test system: G-361; assay: Induction of apoptosis in human G361 cells assessed as reduction of RNA polymerase 2 level at 640 nM after 16 hrs by immunoblotting analysis; format: functional, cell-based; procedure, shortened: as §1
[31] = test system: G-361; assay: Induction of apoptosis in human G361 cells assessed as induction of caspase-9 clevage at 300 nM after 24 hrs by immunoblotting analysis; format: functional, cell-based; procedure, shortened: as §1
[32] = biological target: Cyclin-dependent kinase 2 (Homo sapiens) (UniProt P24941); assay: Inhibition of CDK2 in human G361 cells sensitized with nocodazole assessed as NPM phosphorylation at Thr199 at 640 nM after 4 hrs by immunoblotting analysis; format: cell-based; conditions: G-361; procedure, shortened: as §3
[33] = test system: G-361; assay: Induction of apoptosis in human G361 cells assessed as caspase 3/7 activation using Ac-DEVD-AMC as substrate at 300 nM after 24 hrs by fluorimetry assay; format: functional, cell-based
[34] = test system: G-361; assay: Induction of apoptosis in human G361 cells assessed as increase in p53 after 24 hrs by immunoblotting analysis; format: functional, cell-based; procedure, shortened: as §1
[35] = test system: G-361; assay: Induction of apoptosis in human G361 cells assessed as dephosphorylation of RNA polymerase 2 at Ser5 at 640 nM up to 1 hr by immunoblotting analysis; format: functional, cell-based; procedure, shortened: as §1
[36] = test system: G-361; assay: Induction of apoptosis in human G361 cells assessed as caspase 3/7 activation at 640 nM after 16 hrs by Ac-DEVD-AMC-based fluorimetry assay; format: functional, cell-based
[37] = test system: G-361; assay: Induction of apoptosis in human G361 cells assessed as induction of caspase-3 clevage at 300 nM after 24 hrs by immunoblotting analysis; format: functional, cell-based; procedure, shortened: as §1
[38] = test system: HeLa; assay: Cytotoxicity against human HeLa cells assessed as growth inhibition after 72 hrs by calcein AM staining-based fluoroscence assay; format: functional, cell-based
[39] = test system: HOS; assay: Cytotoxicity against human HOS cells assessed as growth inhibition after 72 hrs by calcein AM staining-based fluoroscence assay; format: functional, cell-based
[40] = test system: G-361; assay: Induction of apoptosis in human G361 cells assessed as induction of PARP-1 clevage at 300 nM after 24 hrs by immunoblotting analysis; format: functional, cell-based; procedure, shortened: as §1

- inhibition [2]: Active
- IC50 [4]: 0.306 µM
- IC50 [6]: 0.0187 µM
- Ratio IC50 [10]: 20
- Inhibition of RNA polymerase II Ser2 phosphorylation (qualitative) [19]: Active
- IC50 [20]: 0.0071 µM
- IC50 [21]: 0.0109 µM
- inhibition [24]: Active
- inhibition [28]: Active
Compound: NC1CCC(Nc2nc(NCc3ccc(-c4ccccc4O)nc3)c3ncn(C4CCCC4)c3n2)CC1 (stereo unspecified)
- IC50 [1]: 0.024 µM
- Activity [3]: Active
- inhibition [5]: Active
- Activity [7]: Active
- Activity [8]: Active
- IC50 [9]: 0.035 µM
- Activity [11]: Active
- Activity [12]: Active
- Activity [13]: Dose-dependent effect
- Activity [14]: Active
- Activity [15]: Active
- IC50 [16]: 0.018 µM
- Activity [17]: Active
- Activity [18]: Active
- Activity [22]: Active
- inhibition [23]: Active
- Activity [25]: Active
- Activity [26]: Active
- IC50 [27]: 0.016 µM
- Activity [29]: Active
- Activity [30]: Active
- Activity [31]: Active
- inhibition [32]: Active
- Activity [33]: Active
- Activity [34]: Dose-dependent effect
- Activity [35]: Active
- Activity [36]: Active
- Activity [37]: Active
- IC50 [38]: 0.016 µM
- IC50 [39]: 0.014 µM
- Activity [40]: Active

- Ratio IC50 [10]: 20
- Inhibition of RNA polymerase II Ser2 phosphorylation (qualitative) [19]: Active
- IC50 [20]: 0.008 µM
- inhibition [24]: Active
Compound: NC1CCC(Nc2nc(NCc3ccc(-c4ccoc4)nc3)c3ncn(C4CCCC4)c3n2)CC1 (stereo unspecified)
- IC50 [1]: 0.097 µM
- Activity [3]: Active
- IC50 [9]: 0.046 µM
- Activity [14]: Active
- IC50 [16]: 0.032 µM
- Activity [17]: Active
- IC50 [27]: 0.056 µM
- Activity [29]: Active
- Activity [31]: Active
- Activity [33]: Active
- Activity [37]: Active
- IC50 [38]: 0.015 µM
- IC50 [39]: 0.024 µM
- Activity [40]: Active

- Ratio IC50 [10]: 20
- Inhibition of RNA polymerase II Ser2 phosphorylation (qualitative) [19]: Active
- IC50 [20]: 0.004 µM
- inhibition [24]: Active
Compound: NC1CCC(Nc2nc(NCc3ccc(-c4cccs4)nc3)c3ncn(C4CCCC4)c3n2)CC1 (stereo unspecified)
- IC50 [1]: 0.15 µM
- Activity [3]: Active
- IC50 [9]: 0.097 µM
- Activity [14]: Active
- IC50 [16]: 0.092 µM
- Activity [17]: Active
- IC50 [27]: 0.1 µM
- Activity [29]: Active
- Activity [31]: Active
- Activity [33]: Active
- Activity [37]: Active
- IC50 [38]: 0.04 µM
- IC50 [39]: 0.032 µM
- Activity [40]: Active
